# From publication PMC3215888 (Cancer Chemotherapy and Pharmacology, 2011)
# Where two headings read alike, the source gives them in different places.
# What was measured:
# [1] = test system: NB-1771 Neuroblastoma xenograft; type: in vivo, mice
# Procedure, shortened: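 Female CB17 scid mice bearing subcutaneous tumors, 10 per group. Dosed by oral gavage twice daily, 5 days weekly for 6 weeks, at 20.8, 10.4, 5.2 or 2.6 mg/kg, in 10% 2-hydroxypropyl-β-cyclodextrin/1% sodium bicarbonate. Event = quadrupled tumor volume; EFS by Kaplan–Meier, exact log-rank test. Per-mouse scores PD/SD/PR (≥50% regression)/CR (<0.10 cm3)/MCR; group median reported. PR, CR and MCR count as objective responses.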
# [2] = test system: SK-N-BE(1) neuroblastoma cell line; assay: DIMSCAN in vitro testing, 96 h; type: cell-based; conditions: for IC50: Neuroblastoma cell, 96 h
# NB-1771 tumor xenograft = assay: Pharmacodynamics: mitotic index; type: in vivo, mice; conditions: single 20.8 mg/kg
# Procedure, shortened: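 Single oral 20.8 mg/kg dose to mice bearing NB-1771 tumors. Tumors taken at 0, 2, 6, 8, 12 and 24 h (3 mice per time), formalin-fixed, paraffin-embedded. 5 μm sections immunofluorescently stained for MPM2 (1:100) and phospho-Ser10 histone H3 (1:25), 60 min at room temperature, DAPI counterstain. Five 40× images per slide; mitotic index = % cells positive for either marker; mean ± SD.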
# [3] = test system: ALL-8 ALL T-cell xenograft; assay: ALL xenograft; type: in vivo, mice
# Procedure, shortened: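 Female NOD/scid mice inoculated intravenously with leukemia cells, 8 per group. Test compound suspended in 10% 2-hydroxypropyl-β-cyclodextrin/1% sodium bicarbonate in water. Given by oral gavage twice daily, 5 days weekly for 3 weeks, at 20.8, 10.4, 5.2 or 2.6 mg/kg. Blood %hCD45 of leukocytes tracked; event = hCD45 reaching 25%. EFS by Kaplan–Meier, exact log-rank vs controls. Median group response from individual scores.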
# [4] = test system: SMS-KAN neuroblastoma cell line; assay: DIMSCAN in vitro testing, 96 h; type: cell-based
# [5] = test system: CHLA-32 Ewing sarcoma cell line; assay: DIMSCAN in vitro testing, 96 h; type: cell-based; conditions: for IC50: 96 h
# Procedure, shortened: (§1)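 Neuroblastoma and Ewing sarcoma lines, STR-verified and maintained as in the originators' reports. Exposed for 96 h to test compound (DMSO stock diluted in medium) at 1 nM–10 μM. Viable cells quantified by fluorescein diacetate fluorescence with DIMSCAN digital image microscopy. Absolute IC50 = concentration giving 50% growth inhibition vs controls. Relative IC50 = concentration giving 50% of the maximum inhibitory effect.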
# [6] = test system: CHLA-122 neuroblastoma cell line; assay: DIMSCAN in vitro testing, 96 h; type: cell-based; conditions: for IC50: Neuroblastoma cell, 96 h
# Procedure, shortened: as §1
# [7] = test system: LA–N-6 neuroblastoma cell line; assay: DIMSCAN in vitro testing, 96 h; type: cell-based; conditions: for IC50: Neuroblastoma cell, 96 h
# Procedure, shortened: as §1
# [8] = test system: COG-E-352 Ewing sarcoma cell line; assay: DIMSCAN in vitro testing, 96 h; type: cell-based; conditions: for IC50: 96 h
# Procedure, shortened: as §1
# Toxicity = type: in vivo, mice; conditions: solid tumor study at the MTD
# Procedure, shortened: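 Deaths counted in control and treated arms of the xenograft efficacy studies (10 mice per solid tumor group, 8 per ALL group). A group would be excluded from analysis if mortality exceeded 25%.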
# [9] = test system: SK-N-BE(2) neuroblastoma cell line; assay: DIMSCAN in vitro testing, 96 h; type: cell-based; conditions: minimum T/C
# Procedure, shortened: as §1
# [10] = test system: CHLA-119 neuroblastoma cell line; assay: DIMSCAN in vitro testing, 96 h; type: cell-based; conditions: for IC50: Neuroblastoma cell, 96 h
# Procedure, shortened: as §1
# [11] = test system: NB-1643 neuroblastoma cell line; assay: DIMSCAN in vitro testing, 96 h; type: cell-based; conditions: for IC50: NB-1643, 96 h
# Procedure, shortened: as §1
# Aurora kinase A = conditions: cited from earlier work
# [12] = test system: Ewing sarcoma (n = 11) and neuroblastoma (n = 17) cell lines; assay: DIMSCAN in vitro testing, 96 h, whole extended panel; type: cell-based
smiles,measurement,setting,value
COc1cc(Nc2ncc3c(n2)-c2ccc(Cl)cc2C(c2c(F)cccc2OC)=NC3)ccc1C(=O)O [MLN8237],EFS T/C,[1]; 2.6 mg/kg,1.9
same,EFS activity,[1]; 2.6 mg/kg,Low
same,Estimate of median time to event,[1]; 2.6 mg/kg,38.2 days
same,Median group response,[1]; 2.6 mg/kg,"PD2 (if the TGD value >1.5, the mouse was considered PD2)"
same,Response activity,[1]; 2.6 mg/kg,Int
same,Tumor volume T/C,[1]; 2.6 mg/kg,0.38
same,Median RTV/hCD45 at end of study,[1]; 2.6 mg/kg,>4
same,EFS T/C,[1]; 5.2 mg/kg,>2.1
same,EFS activity,[1]; 5.2 mg/kg,Int
same,Median group response,[1]; 5.2 mg/kg,"PD2 (if the TGD value >1.5, the mouse was considered PD2)"
same,Response activity,[1]; 5.2 mg/kg,Int
same,Tumor volume T/C,[1]; 5.2 mg/kg,0.38
same,Median RTV/hCD45 at end of study,[1]; 5.2 mg/kg,2.2
same,EFS T/C,[1]; 10.4 mg/kg,>2.1
same,EFS activity,[1]; 10.4 mg/kg,High
same,Median group response,[1]; 10.4 mg/kg,MCR
same,Response activity,[1]; 10.4 mg/kg,High
same,Tumor volume T/C,[1]; 10.4 mg/kg,0.08
same,Median RTV/hCD45 at end of study,[1]; 10.4 mg/kg,0.0
same,EFS T/C,[1]; 20.8 mg/kg,>2.1
same,EFS activity,[1]; 20.8 mg/kg,High
same,Median group response,[1]; 20.8 mg/kg,MCR
same,Response activity,[1]; 20.8 mg/kg,High
same,Tumor volume T/C,[1]; 20.8 mg/kg,0.02
same,Median RTV/hCD45 at end of study,[1]; 20.8 mg/kg,0.0
same,IC50,[2]; read-out: Absolute IC50,28 nM
same,IC50,[2]; read-out: Relative IC50,24 nM
same,Ymin,"[2]; SK-N-BE(1), minimum T/C",4.0%
same,time of return of mitotic indices to baseline levels,NB-1771 tumor xenograft,24 h
same,time of peak of mitotic indices / pharmacodynamic activity,NB-1771 tumor xenograft; 20.8 mg/kg,12 h
same,"increase of mitotic indices (MPM2, pHistH3) within 6 h",NB-1771 tumor xenograft; 6 h,approximately twofold
same,"increase of mitotic indices (MPM2, pHistH3) at peak",NB-1771 tumor xenograft; 12 h,three to fivefold
same,EFS T/C,[3]; 2.6 mg/kg,1.8
same,EFS activity,[3]; 2.6 mg/kg,Low
same,Estimate of median time to event,[3]; 2.6 mg/kg,23.0 days
same,Median group response,[3]; 2.6 mg/kg,"PD2 (if the TGD value >1.5, the mouse was considered PD2)"
same,Response activity,[3]; 2.6 mg/kg,Int
same,Median RTV/hCD45 at end of study,[3]; 2.6 mg/kg,>25%
same,EFS T/C,[3]; 5.2 mg/kg,2.5
same,EFS activity,[3]; 5.2 mg/kg,Int
same,Estimate of median time to event,[3]; 5.2 mg/kg,31.6 days
same,Response activity,[3]; 5.2 mg/kg,High
same,Median RTV/hCD45 at end of study,[3]; 5.2 mg/kg,>25%
same,EFS T/C,[3]; 10.4 mg/kg,>3.3
same,EFS activity,[3]; 10.4 mg/kg,Int
same,Response activity,[3]; 10.4 mg/kg,High
same,Median RTV/hCD45 at end of study,[3]; 10.4 mg/kg,6.2%
same,EFS T/C,[3]; 20.8 mg/kg,>3.3
same,EFS activity,[3]; 20.8 mg/kg,High
same,Median group response,[3]; 20.8 mg/kg,MCR
same,Response activity,[3]; 20.8 mg/kg,High
same,Median RTV/hCD45 at end of study,[3]; 20.8 mg/kg,0.2%
same,IC50,[4]; read-out: Absolute IC50,34 nM
same,IC50,[4]; read-out: Relative IC50,32 nM
same,IC50,[5]; read-out: Absolute IC50,136 nM
same,IC50,[5]; read-out: Relative IC50,92 nM
same,Ymin,"[5]; CHLA-32, minimum T/C",13.1%
same,Ymin,"[6]; CHLA-122, minimum T/C",0.6%
same,IC50,[6]; read-out: Absolute IC50,19 nM
same,IC50,[6]; read-out: Relative IC50,17 nM
same,Ymin,"[7]; LA–N-6, minimum T/C",32.1%
same,IC50,[7]; read-out: Absolute IC50,54 nM
same,IC50,[7]; read-out: Relative IC50,31 nM
same,IC50,[8]; read-out: Absolute IC50,43 nM
same,IC50,[8]; read-out: Relative IC50,35 nM
same,Ymin,"[8]; COG-E-352, minimum T/C",11.4%
same,mice that died in the MLN8237 treatment arms,Toxicity,5 of 90
same,"mice that died in the MLN8237 treatment arms, percent",Toxicity,5.6%
same,Ymin,[9],16.5%
same,Ymin,"[10]; CHLA-119, minimum T/C",0.5%
same,IC50,[10]; read-out: Absolute IC50,22 nM
same,IC50,[10]; read-out: Relative IC50,22 nM
same,IC50,[11]; read-out: Absolute IC50,37 nM
same,IC50,[11]; read-out: Relative IC50,32 nM
same,Ymin,"[11]; NB-1643, minimum T/C",10.2%
same,specificity for Aurora kinase A inhibition versus Aurora kinase B,Aurora kinase A,200 fold
same,"Ymin, maximum",[12]; maximum of 28 cell lines,48.1%
same,"Ymin, median",[12]; median of 28 cell lines,10.9%
same,"Ymin, minimum",[12]; minimum of 28 cell lines,0.5%
same,IC50,"[12]; read-out: Absolute IC50, maximum",10000 nM
same,IC50,"[12]; read-out: Absolute IC50, median",37 nM
same,IC50,"[12]; read-out: Absolute IC50, minimum",10 nM
same,IC50,"[12]; read-out: Relative IC50, maximum",10000 nM
same,IC50,"[12]; read-out: Relative IC50, median",32 nM
same,IC50,"[12]; read-out: Relative IC50, minimum",9 nM
